According to ChEMBL document CHEMBL1154235, “Rational design and semisynthesis of betulinic acid analogues as potent topoisomerase inhibitors” (J Nat Prod, 2009):

Columns and labels:
[1] = tested on: SK-MEL-5; assay: Cytotoxicity against human SK-MEL-5 cells assessed as cell growth at 10 uM; format: functional; conditions: read-out: Activity
Outline: (§1)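 Single-dose screen at 10 µM against the 60 human cell line panel, run by the NCI Developmental Therapeutics Program and scored as cell growth.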

[2] = tested on: K562; assay: Cytotoxicity against human K562 cells assessed as cell growth at 10 uM; format: functional; conditions: read-out: Activity; outline: as §1
[3] = tested on: HCT-15; assay: Cytotoxicity against human HCT15 cells assessed as cell growth at 10 uM; format: functional; conditions: read-out: Activity; outline: as §1
[4] = tested on: MDA-MB-231; assay: Antiproliferative activity against human MDA-MB-231 cells after 3 days by MTT assay; format: functional, cell-based; conditions: MDA-MB-231, 72 h
Outline: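 MDA-MB-231 cells kept in RPMI 1640 with 10% heat-inactivated FBS and 25 mM HEPES at 37 °C in 5% CO2. Plated at about 15 000/well and preincubated 1 day, then exposed to compound for 3 days at 37 °C, with doses in triplicate. MTT added for 4 h, formazan dissolved in detergent overnight at room temperature in the dark, OD read at 580 nm against a cell-free blank. Cell numbers from a calibration curve; IC50 from dose-response curves.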

[5] = tested on: TK-10; assay: Cytotoxicity against human TK10 cells assessed as cell growth at 10 uM; format: functional; conditions: read-out: Activity
[6] = tested on: HCT-116; assay: Cytotoxicity against human HCT116 cells assessed as cell growth at 10 uM; format: functional; conditions: read-out: Activity; outline: as §1
[7] = tested on: LOX IMVI; assay: Cytotoxicity against human LOXIMVI cells assessed as cell growth at 10 uM; format: functional; conditions: read-out: Activity; outline: as §1
[8] = tested on: CCRF-CEM; assay: Cytotoxicity against human CCRF-CEM cells assessed as cell growth at 10 uM; format: functional; conditions: read-out: Activity; outline: as §1
[9] = tested on: OVCAR-3; assay: Cytotoxicity against human OVCAR-3 cells assessed as cell growth at 10 uM; format: functional; conditions: read-out: Activity; outline: as §1
[10] = tested on: CAKI-1; assay: Cytotoxicity against human Caki1 cells assessed as cell growth at 10 uM; format: functional; conditions: read-out: Activity; outline: as §1
[11] = tested on: NCI-H522; assay: Cytotoxicity against human NCI-H522 cells assessed as cell growth at 10 uM; format: functional; conditions: read-out: Activity; outline: as §1
[12] = tested on: M14; assay: Cytotoxicity against human M14 cells assessed as cell growth at 10 uM; format: functional; conditions: read-out: Activity; outline: as §1
[13] = tested on: A549; assay: Cytotoxicity against human A549 cells assessed as cell growth at 10 uM; format: functional; conditions: read-out: Activity; outline: as §1
[14] = tested on: RPMI-8226; assay: Cytotoxicity against human RPMI8226 cells assessed as cell growth at 10 uM; format: functional; conditions: read-out: Activity; outline: as §1
[15] = tested on: SK-OV-3; assay: Cytotoxicity against human SKOV3 cells assessed as cell growth at 10 uM; format: functional; conditions: read-out: Activity; outline: as §1
[16] = tested on: DU-145; assay: Cytotoxicity against human DU145 cells assessed as cell growth at 10 uM; format: functional; conditions: read-out: Activity; outline: as §1
[17] = tested on: MDA-MB-468; assay: Cytotoxicity against human MDA-MB-468 cells assessed as cell growth at 10 uM; format: functional; conditions: read-out: Activity; outline: as §1
[18] = tested on: ACHN; assay: Cytotoxicity against human ACHN cells assessed as cell growth at 10 uM; format: functional; conditions: read-out: Activity; outline: as §1
[19] = tested on: MDA-MB-435; assay: Cytotoxicity against human MDA-MB-435 cells assessed as cell growth at 10 uM; format: functional; conditions: read-out: Activity; outline: as §1
[20] = tested on: SK-MEL-28; assay: Cytotoxicity against human SK-MEL-28 cells assessed as cell growth at 10 uM; format: functional; conditions: read-out: Activity; outline: as §1
[21] = tested on: A498; assay: Cytotoxicity against human A498 cells assessed as cell growth at 10 uM; format: functional; conditions: read-out: Activity; outline: as §1
[22] = tested on: HL-60(TB); assay: Cytotoxicity against human HL-60(TB) cells assessed as cell growth at 10 uM; format: functional; conditions: read-out: Activity
Outline: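 Single-dose screen run externally by the NCI Developmental Therapeutics Program across its 60 human tumour cell line panel. Compound tested at 10 µM.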

[23] = tested on: HCT-116; assay: Antiproliferative activity against human HCT116 cells after 3 days by XTT assay; format: functional, cell-based; conditions: HCT-116, 72 h
Outline: (§2)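 Cells plated at 4000/well and grown 1 day at 37 °C, then exposed to a range of drug concentrations for 3 more days. Read-out by XTT tetrazolium reduction on a plate reader. Each concentration run in triplicate. IC50 taken from a linear-quadratic fit. Assays repeated two or three times and reported as mean ± SE. HCT-116 kept in modified McCoy's 5a and SW948 in Leibovitz's L-15, each with 10% heat-inactivated FBS and 2 mM L-glutamine.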

[24] = tested on: SF-268; assay: Cytotoxicity against human SF268 cells assessed as cell growth at 10 uM; format: functional; conditions: read-out: Activity; outline: as §1
[25] = tested on: EKVX; assay: Cytotoxicity against human EKVX cells assessed as cell growth at 10 uM; format: functional; conditions: read-out: Activity; outline: as §1
[26] = tested on: Malme-3M; assay: Cytotoxicity against human MALME-3M cells assessed as cell growth at 10 uM; format: functional; conditions: read-out: Activity; outline: as §1
[27] = tested on: HOP-62; assay: Cytotoxicity against human HOP62 cells assessed as cell growth at 10 uM; format: functional; conditions: read-out: Activity; outline: as §1
[28] = tested on: MOLT-4; assay: Cytotoxicity against human MOLT4 cells assessed as cell growth at 10 uM; format: functional; conditions: read-out: Activity; outline: as §1
[29] = tested on: BT-549; assay: Cytotoxicity against human BT549 cells assessed as cell growth at 10 uM; format: functional; conditions: read-out: Activity; outline: as §1
[30] = tested on: KM12; assay: Cytotoxicity against human KM12 cells assessed as cell growth at 10 uM; format: functional; conditions: read-out: Activity; outline: as §1
[31] = tested on: NCI-H460; assay: Cytotoxicity against human NCI-H460 cells assessed as cell growth at 10 uM; format: functional; conditions: read-out: Activity; outline: as §1
[32] = tested on: OVCAR-8; assay: Cytotoxicity against human OVCAR8 cells assessed as cell growth at 10 uM; format: functional; conditions: read-out: Activity; outline: as §1
[33] = tested on: SW948; assay: Antiproliferative activity against human SW948 cells after 3 days by XTT assay; format: functional, cell-based; conditions: SW948, 72 h; outline: as §2
[34] = tested on: NCI/ADR-RES; assay: Cytotoxicity against human NCI/ADR-RES cells assessed as cell growth at 10 uM; format: functional; conditions: read-out: Activity; outline: as §1
[35] = tested on: NCI-H23; assay: Cytotoxicity against human NCI-H23 cells assessed as cell growth at 10 uM; format: functional; conditions: read-out: Activity; outline: as §1
[36] = tested on: SNB-19; assay: Cytotoxicity against human SNB19 cells assessed as cell growth at 10 uM; format: functional; conditions: read-out: Activity; outline: as §1
[37] = tested on: HT-29; assay: Cytotoxicity against human HT-29 cells assessed as cell growth at 10 uM; format: functional; conditions: read-out: Activity; outline: as §1
[38] = tested on: MCF7; assay: Cytotoxicity against human MCF7 cells assessed as cell growth at 10 uM; format: functional; conditions: read-out: Activity; outline: as §1
[39] = tested on: SF-539; assay: Cytotoxicity against human SF539 cells assessed as cell growth at 10 uM; format: functional; conditions: read-out: Activity; outline: as §1
[40] = tested on: UO-31; assay: Cytotoxicity against human UO31 cells assessed as cell growth at 10 uM; format: functional; conditions: read-out: Activity
[41] = tested on: HCC 2998; assay: Cytotoxicity against human HCC2998 cells assessed as cell growth at 10 uM; format: functional; conditions: read-out: Activity; outline: as §1
[42] = tested on: NCI-H226; assay: Cytotoxicity against human NCI-H226 cells assessed as cell growth at 10 uM; format: functional; conditions: read-out: Activity; outline: as §1
[43] = Cytotoxicity against human Hs 578T cells assessed as cell growth at 10 uM; format: functional; conditions: read-out: Activity; outline: as §1
[44] = tested on: SF-295; assay: Cytotoxicity against human SF295 cells assessed as cell growth at 10 uM; format: functional; conditions: read-out: Activity; outline: as §1
[45] = tested on: MDA-MB-231; assay: Cytotoxicity against human MDA-MB-231 cells assessed as cell growth at 10 uM; format: functional; conditions: read-out: Activity; outline: as §1

In the case of `C=C(C)[C@@H]1CC[C@]2(C(O)=S)CC[C@]3(C)[C@H](CC[C@@H]4[C@@]5(C)CC[C@H](O)C(C)(C)[C@@H]5CC[C@]43C)[C@@H]12`, the growth at 10 µM [1] is reported as 99.7%, the growth at 10 µM [2] is reported as 127% and the growth at 10 µM [3] is reported as 104%. It also gave an IC50 [4] greater than 25 µM, a growth at 10 µM [5] of 94.2% and a growth at 10 µM [6] of 85.2%. For the same molecule, the growth at 10 µM [7] was 101%, the growth at 10 µM [8] was 99.1% and the growth at 10 µM [9] was 94.9%. It also gave a growth at 10 µM [10] of 100%, a growth at 10 µM [11] of 71.9% and a growth at 10 µM [12] of 96%. The growth at 10 µM [13] was 93%, the growth at 10 µM [14] was 113% and the growth at 10 µM [15] was 113%. The growth at 10 µM [16] was 130%, the growth at 10 µM [17] was 105% and the growth at 10 µM [18] was 96.3%. The growth at 10 µM [19] was 91.3%, the growth at 10 µM [20] was 141% and the growth at 10 µM [21] was 129%. It also gave a growth at 10 µM [22] of 134%, an IC50 [23] greater than 25 µM and a growth at 10 µM [24] of 92.7%. It also gave a growth at 10 µM [25] of 103%, a growth at 10 µM [26] of 102% and a growth at 10 µM [27] of 80%. The growth at 10 µM [28] was 131%, the growth at 10 µM [29] was 94.8% and the growth at 10 µM [30] was 84.7%. It also gave a growth at 10 µM [31] of 109%, a growth at 10 µM [32] of 101% and an IC50 [33] greater than 25 µM. It also gave a growth at 10 µM [34] of 113%, a growth at 10 µM [35] of 93.4% and a growth at 10 µM [36] of 113%. It also gave a growth at 10 µM [37] of 112%, a growth at 10 µM [38] of 100% and a growth at 10 µM [39] of 111%. It also gave a growth at 10 µM [40] of 89.5%, a growth at 10 µM [41] of 128% and a growth at 10 µM [42] of 108%. For the same molecule, the growth at 10 µM [43] was 105%, the growth at 10 µM [44] was 98.4% and the growth at 10 µM [45] was 114%.
